Broadly, the Cmax is the highest concentration seen after dosing. By AUC is commonly meant the area under the concentration-time curve, a measure of exposure. The half-life is the time in which the quantity being followed falls by half. The solubility is the dissolved amount per volume that the medium holds.

Data on one compound can be found in ChEMBL document CHEMBL3621120, “Discovery of ((4-(5-(Cyclopropylcarbamoyl)-2-methylphenylamino)-5-methylpyrrolo[1,2-f][1,2,4]triazine-6-carbonyl)(propyl)carbamoyloxy)methyl-2-(4-(phosphonooxy)phenyl)acetate (BMS-751324), a Clinical Prodrug of p38α MAP Kinase Inhibitor” (J Med Chem, 2015).

Values after ≈ are worked out from the molar mass of the structure shown.

The test system of data set [1] is Rattus norvegicus. In words: Cmax in Sprague-Dawley rat assessed as plasma BMS-582949 level at 1 mg/kg, po dose equivalent to BMS-582949 after 24 hrs by LC/MS/MS method. The settings on record: in vivo. Also on record: dose 1 mg/kg, route oral. In kind it is ADME, organism-based.
The subject of data set [2] is Cynomolgus monkey. In words: AUC in cynomolgus monkey assessed as plasma BMS-582949 level at 30 mg/kg, po dose equivalent to BMS-582949 after 24 hrs by LC/MS/MS method. Format: ADME, organism-based, Macaca fascicularis. Also on record: time < 24 hr, dose 30 mg/kg, route oral. The settings on record: in vivo. The procedure, abridged:
(§1)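 Three overnight-fasted male cynomolgus monkeys (4.2-5.2 kg) given prodrug by oral gavage at 10 or 30 mg/kg, 5 mL/kg methocel suspension, one-week washout between doses. Femoral artery blood pre-dose and 0.25-24 h post-dose; plasma (centrifuged 4 °C) stored -20 °C and analysed by LC/MS/MS for parent.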

The subject of data set [3] is Cynomolgus monkey. In words: Bioavailability in cynomolgus monkey assessed as plasma BMS-582949 level at 10 mg/kg, po dose equivalent to BMS-582949 after 24 hrs by LC/MS/MS method. Format: ADME, organism-based, Macaca fascicularis. The conditions noted are these: in vivo. The method in brief: as §1
In data set [4] the target is T1, Alkaline phosphatase, placental type (Homo sapiens, UniProt P05187). In words: Stability assessed as human placental ALP-mediated drug degradation by measuring compound remaining level in pH 7.5 tris buffer at 10 uM incubated for 1 hr in presence of HALT phosphatase inhibitor cocktail by LC/MS/MS method. Format: ADME. The settings on record: pH 7.5, with HALT phosphatase inhibitor cocktail. The procedure, abridged: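 Human placental ALP (1 unit/mL) with HALT phosphatase inhibitor cocktail at 100x dilution, added before the test compound (10 µM). Buffer 89 mM tris pH 7.5, 37 °C, triplicate. Sampled at 0, 15, 30 and 60 min, quenched with EDTA and acetonitrile, centrifuged, and percent remaining determined by LC/MS/MS.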
T1 sequence (P05187 whole entry): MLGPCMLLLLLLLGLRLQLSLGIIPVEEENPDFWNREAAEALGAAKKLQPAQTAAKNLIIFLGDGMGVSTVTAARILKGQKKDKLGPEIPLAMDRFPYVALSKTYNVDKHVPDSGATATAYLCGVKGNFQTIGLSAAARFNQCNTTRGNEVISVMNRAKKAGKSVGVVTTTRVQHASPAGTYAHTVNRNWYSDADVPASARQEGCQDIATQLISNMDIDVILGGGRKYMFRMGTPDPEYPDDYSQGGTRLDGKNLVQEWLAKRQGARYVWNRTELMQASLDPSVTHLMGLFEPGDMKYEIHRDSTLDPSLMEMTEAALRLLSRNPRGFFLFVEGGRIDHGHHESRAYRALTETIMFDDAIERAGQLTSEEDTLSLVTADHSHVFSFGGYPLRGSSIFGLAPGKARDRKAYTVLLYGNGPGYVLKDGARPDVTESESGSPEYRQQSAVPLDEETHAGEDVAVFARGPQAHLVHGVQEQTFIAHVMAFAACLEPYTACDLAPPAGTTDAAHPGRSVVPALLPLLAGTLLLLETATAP

Data set [5] in a line: Stability in pH 7.4 solution assessed as half-life at 37 degC. Format: physicochemical.
The target in data set [6] is T1, Alkaline phosphatase, placental type. In words: Stability assessed as human placental ALP-mediated drug degradation by measuring compound remaining level in pH 7.5 tris buffer at 10 uM incubated for 0.25 hrs by LC/MS/MS method. In kind it is ADME. The settings on record: read-out: Stability. The procedure, abridged: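 Human placental alkaline phosphatase (1 unit/mL) incubated with compound at 10 µM in 89 mM tris buffer, pH 7.5, 37 °C; reactions in triplicate started by compound addition, sampled at 0, 15, 30, 60 min. For inhibition, HALT phosphatase inhibitor cocktail (100x dilution) added before compound. Samples quenched into EDTA, acetonitrile added, centrifuged, remaining compound measured by LC/MS/MS.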

Data set [7] relates to Rattus norvegicus. Put plainly: Bioavailability in Sprague-Dawley rat assessed as plasma BMS-582949 level at 1 mg/kg, po dose equivalent to BMS-582949 after 24 hrs by LC/MS/MS method. Format: ADME, organism-based. The conditions noted are these: in vivo.
A short description of data set [8]: Solubility of the compound in pH 6.7 solution at room temperature. Format: physicochemical.
Data set [9] relates to Rattus norvegicus. Put plainly: Bioavailability in Sprague-Dawley rat assessed as plasma BMS-582949 level at 100 mg/kg, po dose equivalent to BMS-582949 after 24 hrs by LC/MS/MS method. Format: ADME, organism-based. The conditions noted are these: in vivo.
Data set [10] deals with Cynomolgus monkey. Put plainly: Cmax in cynomolgus monkey assessed as plasma BMS-582949 level at 10 mg/kg, po dose equivalent to BMS-582949 after 24 hrs by LC/MS/MS method. In kind it is ADME, organism-based, Macaca fascicularis. Further details: dose 10 mg/kg, route oral. The conditions noted are these: in vivo. The method in brief: as §1
The subject of data set [11] is Rattus norvegicus. In words: Cmax in Sprague-Dawley rat assessed as plasma BMS-582949 level at 100 mg/kg, po dose equivalent to BMS-582949 after 24 hrs by LC/MS/MS method. Further details: dose 100 mg/kg, route oral. In kind it is ADME, organism-based. The conditions noted are these: in vivo.
For a further data set, the target named is T2, Liver carboxylesterase (Sus scrofa, UniProt Q29550).
T2 sequence (Q29550 whole entry): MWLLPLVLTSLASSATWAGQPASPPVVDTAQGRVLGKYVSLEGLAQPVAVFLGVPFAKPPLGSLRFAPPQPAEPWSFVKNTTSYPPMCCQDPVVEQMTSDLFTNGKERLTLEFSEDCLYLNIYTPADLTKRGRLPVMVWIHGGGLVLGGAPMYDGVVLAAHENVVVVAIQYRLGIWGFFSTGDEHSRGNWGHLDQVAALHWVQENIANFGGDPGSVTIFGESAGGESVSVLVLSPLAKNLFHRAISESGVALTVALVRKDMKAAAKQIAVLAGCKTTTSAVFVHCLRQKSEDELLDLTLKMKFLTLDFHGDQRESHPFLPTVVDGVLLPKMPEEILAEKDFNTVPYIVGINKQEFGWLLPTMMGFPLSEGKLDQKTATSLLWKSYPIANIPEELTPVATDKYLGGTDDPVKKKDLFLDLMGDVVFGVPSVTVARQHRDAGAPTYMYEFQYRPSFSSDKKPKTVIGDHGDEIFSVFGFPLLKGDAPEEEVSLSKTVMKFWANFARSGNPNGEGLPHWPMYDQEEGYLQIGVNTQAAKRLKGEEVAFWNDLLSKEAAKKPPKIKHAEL
Put plainly: Stability assessed as porcine liver esterase-mediated drug degradation by measuring compound remaining level in pH 7.4 potassium phosphate buffer at 10 uM incubated for 0.5 hrs by LC/MS/MS. Format: ADME, tissue-based. The conditions noted are these: pig, read-out: Stability. The procedure, abridged:
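Porcine liver esterase with substrate at 10 µM in 89 mM potassium phosphate pH 7.4, 37 °C. Reaction started by adding compound. Aliquots taken at 0, 15, 30 and 60 min and quenched with acetonitrile. After centrifugation at 4 °C, percent remaining quantified by LC/MS/MS.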

In data set [12] the test system is Rattus norvegicus. Put plainly: Cmax in Sprague-Dawley rat assessed as plasma BMS-582949 level at 10 mg/kg, po dose equivalent to BMS-582949 after 24 hrs by LC/MS/MS method. In kind it is ADME, organism-based. Also on record: dose 10 mg/kg, route oral. The conditions noted are these: in vivo.
In data set [13] the test system is Rattus norvegicus. In words: Bioavailability in Sprague-Dawley rat assessed as plasma BMS-582949 level at 10 mg/kg, po dose equivalent to BMS-582949 after 24 hrs by LC/MS/MS method. The conditions noted are these: in vivo. Format: ADME, organism-based.

Regarding `CCCN(C(=O)OCOC(=O)Cc1ccc(OP(=O)(O)O)cc1)C(=O)c1cn2ncnc(Nc3cc(C(=O)NC4CC4)ccc3C)c2c1C`, the Cmax in the data set on Rattus norvegicus [1] worked out at 0.4 µM; in the data set with Cynomolgus monkey [10], 12 µM; in the data set with Rattus norvegicus [11], 122 µM; in the data set with Rattus norvegicus [12], 18 µM. For the same compound, the AUC in the data set on Cynomolgus monkey [2] turned out to be 96 µM·h. In addition, the F is listed as 51% in the data set with Cynomolgus monkey [3], 41% with Rattus norvegicus [7], 115% in the data set with Rattus norvegicus [9] and 103% in the data set with Rattus norvegicus [13]. Also, the remaining at 1 h, 10 µM in data set [4] turned out to be 64.5%. Also, the half-life in [5] was 37 h. Besides, in data set [6], the remaining at 0.25 h, 10 µM came out at 12.5%. Further, in data set [8], the concentration in solution (solubility) was 3030 µg/mL (≈ 4.36 mM). Besides, on Liver carboxylesterase, the remaining at 0.5 h, 10 µM was 100%.
